According to ChEMBL document CHEMBL1127378, “Influence of lipophilicity on the biological activity of cyclic pseudopeptide NK-2 receptor antagonists” (J Med Chem, 1994):
Where a SMILES comes first, the peptide text is derived from it. [ ]: non-standard residue; d: D form. Cha = N[C@@H](CC1CCCCC1)C(=O)O; βAla = NCCC(=O)O

How the values were obtained:
[1] = Tested for capacity factors by reversed phase HPLC (C18, solvent system 1)
Substance-K receptor [2] = molecular target: T1, Substance-K receptor (Mesocricetus auratus, UniProt P51144); assay: Tested for antagonist activity at NK-2 tachykinin receptors in hamster trachea; type: functional; conditions: for Kb: read-out: pA2 (converted)
T1 sequence (P51144 whole entry): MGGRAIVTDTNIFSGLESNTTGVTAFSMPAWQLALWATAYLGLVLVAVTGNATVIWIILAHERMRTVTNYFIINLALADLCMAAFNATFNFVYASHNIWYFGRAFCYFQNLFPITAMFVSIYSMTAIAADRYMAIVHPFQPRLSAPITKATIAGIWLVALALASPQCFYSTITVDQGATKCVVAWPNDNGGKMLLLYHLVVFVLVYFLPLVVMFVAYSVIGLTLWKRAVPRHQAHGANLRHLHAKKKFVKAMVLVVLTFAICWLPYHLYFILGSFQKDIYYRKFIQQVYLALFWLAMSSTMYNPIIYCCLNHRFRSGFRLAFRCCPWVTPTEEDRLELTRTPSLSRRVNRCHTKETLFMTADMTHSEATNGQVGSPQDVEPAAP
In short: (§1)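 Isolated tissues from male New Zealand rabbits (2.5-3 kg) or male Syrian golden hamsters (90-130 g). Endothelium-denuded pulmonary artery strips (rabbit) or tracheal rings (hamster) were used for isometric tension in oxygenated (96% O2/4% CO2) Krebs. Thiorphan, captopril and bestatin were added 15 min before agonist. Cumulative NKA curves were repeated after 15 min antagonist incubation, with one concentration per experiment and at least three concentrations. pA2 came from constrained Schild plots (≥9 experiments).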

Substance-K receptor [3] = molecular target: T2, Substance-K receptor (Oryctolagus cuniculus, UniProt P79218); assay: Tested for antagonist activity at NK-2 tachykinin receptors in rabbit pulmonary artery; conditions: read-out: pA2 (converted)
T2 sequence (P79218 whole entry): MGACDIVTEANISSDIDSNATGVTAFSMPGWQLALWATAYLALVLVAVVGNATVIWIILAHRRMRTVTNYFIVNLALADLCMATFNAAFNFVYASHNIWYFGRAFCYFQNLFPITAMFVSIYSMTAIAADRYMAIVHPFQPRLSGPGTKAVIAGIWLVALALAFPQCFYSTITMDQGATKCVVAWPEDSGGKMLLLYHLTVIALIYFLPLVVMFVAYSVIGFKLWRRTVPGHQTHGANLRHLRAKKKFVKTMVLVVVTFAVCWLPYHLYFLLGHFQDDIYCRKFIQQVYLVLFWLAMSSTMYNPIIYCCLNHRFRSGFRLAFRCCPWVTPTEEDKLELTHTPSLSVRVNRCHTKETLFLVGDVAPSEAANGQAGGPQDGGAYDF

Substance-K receptor [4] = molecular target: T2, Substance-K receptor; assay: Antagonist activity at NK-2 tachykinin receptors in rabbit pulmonary artery; type: functional; conditions: for Kb: read-out: pA2 (converted)
In short: as §1

[5] = molecular target: T3, Substance-K receptor (Oryctolagus cuniculus) (UniProt P79218); conditions: filed as agonist
T3 sequence (whole entry): T2 sequence (P79218 whole entry)

[6] = molecular target: T3, Substance-K receptor (Oryctolagus cuniculus)

| Structure (SMILES) | k' [1] | Kb (Substance-K receptor [2]) [µM] | Kb (Substance-K receptor [4]) [µM] | also measured |
| --- | --- | --- | --- | --- |
| CC(C)C[C@@H]1CN[C@@H](Cc2ccccc2)C(=O)N[C@H](CCC(N)=O)C(=O)N[C@@H](Cc2c[nH]c3ccccc23)C(=O)N[C@H](Cc2ccccc2)C(=O)NCCC(=O)N1 | 10.5 |  |  |  |
| CC(C)C[C@@H]1CN[C@@H](CC2CCCCC2)C(=O)N[C@@H](CCC(N)=O)C(=O)N[C@@H](Cc2c[nH]c3ccccc23)C(=O)N[C@@H](Cc2ccccc2)C(=O)NCCC(=O)N1 |  | 0.000871 |  | Kb (Substance-K receptor [3]): 0.0389 µM |
| CC(C)C[C@@H]1CN[C@@H](CC(C)C)C(=O)N[C@@H](CCC(N)=O)C(=O)N[C@@H](Cc2c[nH]c3ccccc23)C(=O)N[C@@H](Cc2ccccc2)C(=O)NCCC(=O)N1 |  | 0.0158 | 0.112 |  |
| CC(C)C[C@@H]1CN[C@@H](CCCCNC(=O)OCc2ccccc2)C(=O)N[C@H](CCC(N)=O)C(=O)N[C@@H](Cc2c[nH]c3ccccc23)C(=O)N[C@H](Cc2ccccc2)C(=O)NCCC(=O)N1 | 11.9 |  |  |  |
| CC(C)C[C@@H]1CN[C@@H](CC2CCCCC2)C(=O)N[C@H](CCC(N)=O)C(=O)N[C@@H](Cc2c[nH]c3ccccc23)C(=O)N[C@H](Cc2ccccc2)C(=O)NCCC(=O)N1 | 11.6 |  |  |  |
| CC(C)C[C@@H]1CN[C@@H](Cc2ccc3ccccc3c2)C(=O)N[C@H](CCC(N)=O)C(=O)N[C@@H](Cc2c[nH]c3ccccc23)C(=O)N[C@H](Cc2ccccc2)C(=O)NCCC(=O)N1 | 12 |  |  |  |
| CC(C)C[C@@H]1CN[C@@H](CCCCN)C(=O)N[C@H](CCC(N)=O)C(=O)N[C@@H](Cc2c[nH]c3ccccc23)C(=O)N[C@H](Cc2ccccc2)C(=O)NCCC(=O)N1 | 6.8 |  |  | pA2 [5]: Agonist; pD2 [6]: 5.96 |
| CC(C)C[C@@H]1CN[C@@H](CC(=O)O)C(=O)N[C@@H](CCC(N)=O)C(=O)N[C@@H](Cc2c[nH]c3ccccc23)C(=O)N[C@@H](Cc2ccccc2)C(=O)NCCC(=O)N1 |  | 0.0676 | 1.07 |  |
| CC(C)C[C@@H]1CN[C@@H](CCCCNC(=O)OCc2ccccc2)C(=O)N[C@@H](CCC(N)=O)C(=O)N[C@@H](Cc2c[nH]c3ccccc23)C(=O)N[C@@H](Cc2ccccc2)C(=O)NCCC(=O)N1 |  | 0.00676 | 0.129 |  |
| CC(C)C[C@@H]1CN[C@@H](CC(N)=O)C(=O)N[C@H](CCC(N)=O)C(=O)N[C@@H](Cc2c[nH]c3ccccc23)C(=O)N[C@H](Cc2ccccc2)C(=O)NCCC(=O)N1 | 7.7 |  |  |  |
| CC(C)C[C@@H]1CN[C@@H](CC(=O)O)C(=O)N[C@H](CCC(N)=O)C(=O)N[C@@H](Cc2c[nH]c3ccccc23)C(=O)N[C@H](Cc2ccccc2)C(=O)NCCC(=O)N1 | 7.9 |  |  |  |
| CSCC[C@@H]1NC[C@@H](CC(C)C)NC(=O)CCNC(=O)[C@H](Cc2ccccc2)NC(=O)[C@H](Cc2c[nH]c3ccccc23)NC(=O)[C@H](CCC(N)=O)NC1=O |  | 0.0129 | 0.224 |  |
| CC(C)C[C@@H]1NC(=O)CCNC(=O)[C@H](Cc2ccccc2)NC(=O)[C@H](Cc2c[nH]c3ccccc23)NC(=O)[C@H](CCC(N)=O)NC(=O)[C@H](CC2CCCCC2)NC1=O (cyclo([Cha]QWF[βAla]L)) |  | 0.0316 | 1.45 |  |
| CC(C)C[C@@H]1CN(C)[C@@H](CC2CCCCC2)C(=O)N[C@@H](CCC(N)=O)C(=O)N[C@@H](Cc2c[nH]c3ccccc23)C(=O)N[C@@H](Cc2ccccc2)C(=O)NCCC(=O)N1 |  | 0.0038 | 0.117 |  |
| CC(C)C[C@@H]1CN[C@@H](CCCCN)C(=O)N[C@@H](CCC(N)=O)C(=O)N[C@@H](Cc2c[nH]c3ccccc23)C(=O)N[C@@H](Cc2ccccc2)C(=O)NCCC(=O)N1 |  | 0.309 |  |  |
| CC(C)C[C@@H]1CN[C@@H](CCC(=O)NCc2ccccc2)C(=O)N[C@H](CCC(N)=O)C(=O)N[C@@H](Cc2c[nH]c3ccccc23)C(=O)N[C@H](Cc2ccccc2)C(=O)NCCC(=O)N1 | 11.1 |  |  |  |
| CC(C)C[C@@H]1CN[C@@H](CC(C)C)C(=O)N[C@H](CCC(N)=O)C(=O)N[C@@H](Cc2c[nH]c3ccccc23)C(=O)N[C@H](Cc2ccccc2)C(=O)NCCC(=O)N1 | 9.9 |  |  |  |
| CC(C)C[C@@H]1CN(C)[C@@H](CC2CCCCC2)C(=O)N[C@H](CCC(N)=O)C(=O)N[C@@H](Cc2c[nH]c3ccccc23)C(=O)N[C@H](Cc2ccccc2)C(=O)NCCC(=O)N1 | 13.1 |  |  |  |
| CSCC[C@@H]1NC[C@@H](CC(C)C)NC(=O)CCNC(=O)[C@@H](Cc2ccccc2)NC(=O)[C@H](Cc2c[nH]c3ccccc23)NC(=O)[C@@H](CCC(N)=O)NC1=O | 9.6 |  |  |  |
| CC(C)C[C@@H]1CN[C@@H](Cc2ccccc2)C(=O)N[C@@H](CCC(N)=O)C(=O)N[C@@H](Cc2c[nH]c3ccccc23)C(=O)N[C@@H](Cc2ccccc2)C(=O)NCCC(=O)N1 |  | 0.0186 | 0.0794 |  |
| CC(C)C[C@@H]1CN[C@@H](CCC(=O)NCc2ccccc2)C(=O)N[C@@H](CCC(N)=O)C(=O)N[C@@H](Cc2c[nH]c3ccccc23)C(=O)N[C@@H](Cc2ccccc2)C(=O)NCCC(=O)N1 |  | 0.00055 | 0.0155 |  |
| CC(C)C[C@@H]1CN[C@@H](CC(N)=O)C(=O)N[C@@H](CCC(N)=O)C(=O)N[C@@H](Cc2c[nH]c3ccccc23)C(=O)N[C@@H](Cc2ccccc2)C(=O)NCCC(=O)N1 |  | 0.11 | 0.692 |  |
| CC(C)C[C@@H]1CN[C@@H](Cc2ccc3ccccc3c2)C(=O)N[C@@H](CCC(N)=O)C(=O)N[C@@H](Cc2c[nH]c3ccccc23)C(=O)N[C@@H](Cc2ccccc2)C(=O)NCCC(=O)N1 |  |  |  | pA2 (Substance-K receptor [2]): 8.79; pA2 (Substance-K receptor [4]): 7.37 |
